From ChEMBL document CHEMBL1124186, “Synthesis and evaluation of tylosin-related macrolides modified at the aldehyde function: a new series of orally effective antibiotics” (1988)
≈ marks a conversion by molar mass, not a printed value. One block for each compound: values may come before it.

Key:
Mus musculus [1] = assay: Peripheral plasma levels in mice after oral administration of 100 mg/kg dose for 0.25 hr; format: functional, organism-based; design: dose 100 mg/kg
How it was run: (§1)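 Mice were given the compound orally and sampled for peripheral plasma at each time point. Plasma was assayed microbiologically against Micrococcus luteus seeded in Antibiotic Medium 1. Inhibition zone sizes were read, and concentrations were calculated from each compound's own standard curve. Each value is the mean of five mice per time point.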

Mus musculus [2] = assay: Peripheral plasma levels in mice after oral administration of 100 mg/kg dose for 4 hr; format: functional, organism-based; design: dose 100 mg/kg; how it was run: as §1
Staphylococcus aureus [3] = assay: In vitro antimicrobial activity against Staphylococcus aureus X1; format: functional
Staphylococcus aureus [4] = assay: In vitro antimicrobial activity against aerobic bacteria Staphylococcus aureus V41; format: functional
Staphylococcus aureus [5] = assay: In vitro antimicrobial activity against aerobic bacteria Staphylococcus aureus V135; format: functional
Streptococcus [6] = assay: In vitro antimicrobial activity against aerobic bacteria Streptococcus D 9960; format: functional
Streptococcus pyogenes [7] = assay: In vivo effective dose against experimental infections in rodent caused by Streptococcus pyogenes C203 when administered orally; format: functional; details: po
Streptococcus [8] = assay: In vitro antimicrobial activity against aerobic bacteria Streptococcus B 5; format: functional
Streptococcus viridans = assay: In vitro antimicrobial activity against aerobic bacteria Streptococcus viridans 9943; format: functional
Haemophilus influenzae [9] = assay: In vitro antimicrobial activity against aerobic bacteria Haemophilus influenzae 76; format: functional
Streptococcus [10] = assay: In vitro antimicrobial activity against aerobic bacteria Streptococcus G Kruder; format: functional; details: Streptococcus; read-out: MIC
Streptococcus [11] = assay: In vitro antimicrobial activity against aerobic bacteria Streptococcus D 2041; format: functional
[12] = test system: Staphylococcus epidermidis; assay: In vitro antimicrobial activity against aerobic bacteria Streptococcus epi 270; format: functional
[13] = test system: Staphylococcus epidermidis; assay: In vitro antimicrobial activity against Staphylococcus epidermidis EPI1; format: functional
Mus musculus [14] = assay: Peripheral plasma levels in mice after oral administration of 100 mg/kg dose for 1 hr; format: functional, organism-based; design: dose 100 mg/kg; how it was run: as §1
Streptococcus sanguinis = assay: In vitro antimicrobial activity against aerobic bacteria Streptococcus sanguis MX132; format: functional
Mus musculus [15] = assay: Peripheral plasma levels in mice after oral administration of 50 mg/kg dose for 1 hr; format: functional, organism-based; design: dose 50 mg/kg; how it was run: as §1
Staphylococcus aureus [16] = assay: In vitro antimicrobial activity against aerobic bacteria Staphylococcus aureus X400; format: functional
[17] = test system: Staphylococcus epidermidis; assay: In vitro antimicrobial activity against aerobic bacteria Streptococcus epi 222; format: functional
Streptococcus [18] = assay: In vitro antimicrobial activity against aerobic bacteria Streptococcus B 8; format: functional
Mus musculus [19] = assay: Peripheral plasma levels in mice after oral administration of 100 mg/kg dose for 0.5 hr; format: functional, organism-based; design: dose 100 mg/kg; how it was run: as §1
Haemophilus influenzae [20] = assay: In vitro antimicrobial activity against aerobic bacteria Haemophilus influenzae MX366,; format: functional
Streptococcus [21] = assay: In vitro antimicrobial activity against aerobic bacteria Streptococcus D 8043; format: functional
Streptococcus pneumoniae [22] = assay: In vitro antimicrobial activity against Streptococcus pneumoniae; format: functional
Enterococcus faecium = assay: In vitro antimicrobial activity against Streptococcus faecium X66; format: functional, streptococcus fae-cium
Mus musculus [23] = assay: Peripheral plasma levels in mice after oral administration of 100 mg/kg dose for 2 hr; format: functional, organism-based; design: dose 100 mg/kg; how it was run: as §1
Staphylococcus aureus [24] = assay: In vitro antimicrobial activity against aerobic bacteria Staphylococcus aureus 513E; format: functional
Streptococcus [25] = assay: In vitro antimicrobial activity against aerobic bacteria Streptococcus C 24; format: functional
Staphylococcus aureus [26] = assay: In vitro antimicrobial activity against aerobic bacteria Staphylococcus aureus V140,; format: functional
Streptococcus pyogenes [27] = assay: In vitro antimicrobial activity against Streptococcus pyogenes C203; format: functional
Haemophilus influenzae [28] = assay: In vitro antimicrobial activity against Haemophilus influenzae.; format: functional
Streptococcus pneumoniae [29] = assay: In vitro antimicrobial activity against aerobic bacteria Streptococcus pneumoniae B1-438; format: functional, streptococcus pneum
Streptococcus [30] = assay: In vitro antimicrobial activity against aerobic bacteria Streptococcus B 14; format: functional
Streptococcus pyogenes [31] = assay: In vivo effective dose against experimental infections in rodent caused by Streptococcus pyogenes C203 when administered sc; format: functional

- MIC (Staphylococcus aureus [3]): 0.12 µg/mL (≈ 0.133 µM)
- MIC (Staphylococcus aureus [4]): 0.25 µg/mL (≈ 0.277 µM)
- MIC (Staphylococcus aureus [5]): 0.5 µg/mL (≈ 0.554 µM)
- MIC (Streptococcus [6]): 4 µg/mL (≈ 4.43 µM)
- MIC (Streptococcus [8]): 8 µg/mL (≈ 8.86 µM)
- MIC (Streptococcus viridans): > 128 µg/mL
- MIC (Haemophilus influenzae [9]): 32 µg/mL (≈ 35.4 µM)
- MIC (Streptococcus [10]): 32 µg/mL (≈ 35.4 µM)
- MIC (Streptococcus [11]): 8 µg/mL (≈ 8.86 µM)
- MIC [12]: > 128 µg/mL
- MIC [13]: 0.12 µg/mL (≈ 0.133 µM)
- MIC (Streptococcus sanguinis): 2 µg/mL (≈ 2.21 µM)
- MIC (Staphylococcus aureus [16]): 0.5 µg/mL (≈ 0.554 µM)
- MIC [17]: 0.1 µg/mL (≈ 0.111 µM)
- MIC (Streptococcus [18]): 8 µg/mL (≈ 8.86 µM)
- MIC (Haemophilus influenzae [20]): 32 µg/mL (≈ 35.4 µM)
- MIC (Streptococcus [21]): 4 µg/mL (≈ 4.43 µM)
- MIC (Streptococcus pneumoniae [22]): 2 µg/mL (≈ 2.21 µM)
- MIC (Enterococcus faecium): 8 µg/mL (≈ 8.86 µM)
- MIC (Staphylococcus aureus [24]): 0.25 µg/mL (≈ 0.277 µM)
- MIC (Streptococcus [25]): 0.5 µg/mL (≈ 0.554 µM)
- MIC (Staphylococcus aureus [26]): 0.5 µg/mL (≈ 0.554 µM)
- MIC (Streptococcus pyogenes [27]): 0.25 µg/mL (≈ 0.277 µM)
- MIC (Haemophilus influenzae [28]): 32 µg/mL (≈ 35.4 µM)
- MIC (Streptococcus pneumoniae [29]): > 128 µg/mL
- MIC (Streptococcus [30]): 8 µg/mL (≈ 8.86 µM)
SMILES: CC[C@H]1OC(=O)C[C@@H](O)[C@H](C)[C@@H](O[C@@H]2O[C@H](C)[C@@H](O)[C@H](N(C)C)[C@H]2O)[C@@H](CCN2C(=O)c3ccccc3C2=O)C[C@@H](C)C(=O)/C=C/C(C)=C/[C@@H]1CO[C@@H]1O[C@H](C)[C@@H](O)[C@@H](OC)[C@H]1OC
- Concentration (Mus musculus [1]): < 0.1 µg/mL
- Concentration (Mus musculus [2]): 0.3 µg/mL
- ED50 (Streptococcus pyogenes [7]): 15 mg/kg
- Concentration (Mus musculus [14]): 2.1 µg/mL
- Concentration (Mus musculus [15]): 0.8 µg/mL
- Concentration (Mus musculus [19]): < 0.1 µg/mL
- Concentration (Mus musculus [23]): 0.9 µg/mL
- ED50 (Streptococcus pyogenes [31]): 2.7 mg/kg

- MIC (Staphylococcus aureus [3]): 4 µg/mL (≈ 5.69 µM)
- MIC [13]: 4 µg/mL (≈ 5.69 µM)
- MIC (Streptococcus pneumoniae [22]): 1 µg/mL (≈ 1.42 µM)
- MIC (Enterococcus faecium): 8 µg/mL (≈ 11.4 µM)
- MIC (Streptococcus pyogenes [27]): 2 µg/mL (≈ 2.85 µM)
- MIC (Haemophilus influenzae [28]): 8 µg/mL (≈ 11.4 µM)
SMILES: CC[C@H]1OC(=O)C[C@@H](O)[C@H](C)[C@@H](O[C@@H]2O[C@H](C)[C@@H](O)[C@H](N(C)C)[C@H]2O)[C@@H](CCNCCc2ccccc2)C[C@@H](C)C(=O)/C=C/C(C)=C/[C@@H]1CO
- ED50 (Streptococcus pyogenes [7]): > 100 mg/kg
- ED50 (Streptococcus pyogenes [31]): 7.2 mg/kg
